The results in this text go back to paper PMC9301648 (ACS Omega, 2022).

Each structure is given as a SMILES string.

Data set [1] deals with human coronavirus (HCoV) 229E. Kind of data set: cytopathic effect. The data set is classed as cell-based. To be noted: unidentified human coronavirus, MRC5, read-out: normalized inhibition % (25 μM). In a few lines:
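MRC5 cells were seeded at 20,000 cells/well and grown overnight at 37 °C, 5% CO₂. Test compound diluted in assay medium was added, then HCoV 229E diluted in assay medium; final DMSO 0.5%. CPE was read by CellTiter Glo. Protection at each concentration was normalized to virus-only control. Screen at 25 μM; EC50 from full dose–response by four-parameter variable-slope nonlinear regression.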
A general note: Cytopathic effects are the visible damage that an infection or toxin causes in cultured cells.

Data set [2] is described as follows: cytotoxicity toward MRC5 cells, same conditions without virus infection. The format is cell-based. As to conditions: human. The essentials:
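Run in parallel with the antiviral CPE assay under identical conditions without virus infection. MRC5 cells were seeded at 20,000 cells/well and cultured overnight at 37 °C, 5% CO₂. Test compound diluted in assay medium was added; final DMSO 0.5%. Viability was read by CellTiter Glo. Single-point at 25 μM; CC50 by four-parameter log(inhibitor) vs response variable-slope regression.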

With `CC(=O)OC[C@@]1(C)[C@H]2CC[C@@H]3CN(Cc4ccc(Br)cc4)[C@@H](C4=CCOC4=O)C[C@H]3[C@]2(C)CC[C@H]1OC(C)=O` [4d, ((2R,4aS,6aS,7R,8R,10aS,10bR)-8-Acetoxy-3-(4-bromobenzyl)-7,10a-dimethyl-2-(2-oxo-2,5-dihydrofuran-3-yl)tetradecahydrobenzo[f]isoquinolin-7-yl)methyl Acetate], in data set [1], the inhibition – broadly, the relative decrease from the control value, in per cent – at 25 µM worked out at 110%. In addition, the cytotoxicity at 3 days, 25 µM in data set [2] was -3%.
